TRPC6 act: mouse TRPC6 channel activators, primary screen, cell-based, HEK293, membrane potential dye | 310,000 compounds, 0.13% hits | HEK293-TRPC6 membrane potential dye fluorescence; hits give high values | Short transient receptor potential channel 6 (Mus musculus), Q61143 | B-score at 10 µM;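 active = B-score of the integrated fluorescence ratio above library mean plus 3 SD, and starting fluorescence ratio within library mean plus 5 SD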;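 note: higher score means more depolarization so channel activation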
TRPC4 block: inhibitors of mouse TRPC4 channel, primary screen, Fluo4 calcium, HEK293 TRPC4beta/mu-opioid cells; DAMGO-evoked Fluo4 calcium flux; hits give low values; B-score at 10 µM; AID 2247, 2010; 300,000 compounds, 0.39% hits; Short transient receptor potential channel 4 (Mus musculus), Q9QUQ5;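 active = B-score over 3 SD under the library average, no early fluorescence shift, positive overall ratio signal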
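Assay system – HEK293 line stably carrying TRPC4beta and mu-opioid receptor · Doses – single dose · Detection – Fluo4 calcium-dye fluorescence, kinetic read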
TRPC6 inh: mouse TRPC6 channel inhibitors, primary screen, cell-based, HEK293, membrane potential dye; Short transient receptor potential channel 6 (Mus musculus), Q61143; ACh-evoked depolarization; hits give low values; B-score at 10 µM; 310,000 compounds, 1.1% hits;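 active = B-score under library mean minus 3 SD, initial fluorescence not abnormally high, positive integrated signal ratio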;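 note: B-score derived from integrated fluorescence ratio over the kinetic read; more negative B-score means stronger inhibition of depolarization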
TRPC4 PAM: positive allosteric modulators of TRPC4, primary screen, cell-based, mouse TRPC4beta, HEK293 mu-opioid, Fluo-4 calcium. B-score at 10 µM. Short transient receptor potential channel 4 (Mus musculus), Q9QUQ5. DAMGO EC20, Fluo-4 Ca2+ flux; hits give high values. 310,000 compounds, 0.42% hits;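 active = B-score of calcium response area above 5 SD of library B-scores, with initial fluorescence ratio within 5 SD of library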;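 note: B-score of integrated fluorescence ratio over time as area under calcium response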
TRPC4 agonist: activators of mouse TRPC4 channel, primary screen, Fluo4 calcium, HEK293 TRPC4beta/mu-opioid cells | 310,000 compounds, 0.49% hits | AID 2237, 2010 | Fluo4 calcium fluorescence; hits give high values | B-score at 10 µM;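 active = B-score above 5 SD of library B-scores, and initial fluorescence ratio not above library mean plus 5 SD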;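 note: positive B-score marks a calcium rise read as TRPC4 activation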
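Test system: HEK293 cells stably co-expressing mouse TRPC4beta and mu-opioid receptor | Schedule: Fluo4 dye loading 45 min at room temperature, 110 s recording | Measured by: Kinetic Fluo4 calcium fluorescence, 5 s baseline at 1 Hz | Evaluation: B score of integrated ratio | Controls: Buffer (low) and maximal DAMGO (high)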
An asterisk follows results filed as active; i = inactive. Shown are actives, neighbours in structure and some others; about 2.3% of the full set was active somewhere.

SMILES | TRPC6 act | TRPC4 block | TRPC6 inh | TRPC4 PAM | TRPC4 agonist
CCCc1c(O)nc(SCC(=O)N2CCCCC2)[nH]c1=O | i | i | i | i | i
Cc1[nH]c2ccccc2c1C(c1ccccn1)N1CCCC1 (centres undefined) | i | i | i | i | i
Cc1occc1C(=O)N/N=C/c1cccc2ccccc12 | i | i | i | i | i
COc1cccc(CNC(=O)CCC2CCCN(C(=O)Cc3ccccc3F)C2)c1 (centres undefined) | i | i | i | i | i
Cc1cc(C)cc(N(CC(=O)Nc2ccc(C)cc2Cl)S(=O)(=O)c2c(C)[nH]c(=O)[nH]c2=O)c1 | i | i | i | 22* | i
COc1ccc(N2CCN(C3CCCCC3NS(=O)(=O)c3ccc(Cl)cc3)CC2)cc1 (centres undefined) | i | i | i | 15* | i
Cc1ccc(-c2nc(NCCN(C)C)c3ccccc3n2)cc1 | i | i | i | i | i
Clc1ccc(OCCCNCc2ccccc2)c2ccccc12 | i | i | i | i | 56*
CCCCN(C)CCC(=O)Nc1ccc2c(c1)CCC2 | i | i | i | i | 63*
c1ccc(Cn2nnc3ccccc32)cc1 | i | i | i | i | i
CC(=O)Nc1cccc(NC(=O)c2ccc(C(=O)Nc3cccc(NC(C)=O)c3)nc2)c1 | i | i | i | i | 73*
COCCn1c(SCc2cccc([N+](=O)[O-])c2)nc2ccccc2c1=O | i | -6* | i | i | i
Clc1ccc(SCCCCn2ccnc2)cc1 | i | i | i | i | 75*
CC(=O)C12CCCCC1CC1[C@@H]3CC(C)C4=CC(=O)CC[C@]4(C)C3CC[C@@]12C (some centres undefined) | i | i | i | 12* | i
CC1Cc2ccccc2N1Cc1cccc([N+](=O)[O-])c1 (centres undefined) | i | i | i | i | i
CCCCN(CC)CCCNC(=O)c1cc2cc3ccc(C)cc3nc2o1 | i | i | i | 16* | i
Cc1ccccc1OCCCCCn1ccnc1 | i | i | i | i | 61*
Cc1ccc(C)c(N(C(=O)c2snc(C(N)=O)c2N)C(C(=O)NCC2CCCO2)c2ccc(C)o2)c1 (centres undefined) | i | -7* | i | i | i
O=C1NCN(c2ccccc2)C12CCN(CCCC(c1ccc(F)cc1)c1ccc(F)cc1)CC2 | i | i | i | i | 116*
COc1cc(CNCCc2ccc(F)cc2)ccc1OCc1ccc(Cl)nc1 | i | -6* | i | i | i
CC1Cc2cc(S(=O)(=O)N3CCC(C(=O)N(C)Cc4ccccc4)CC3)ccc2N1C(=O)C1CC1 (centres undefined) | i | i | i | i | i
Cc1ccc(-c2c(C(=O)N/N=C/c3ccc(OC(C)C)cc3)nnn2-c2nonc2N)cc1 | i | i | i | 18* | i
N=c1c2c(ncn1Cc1ccco1)Oc1ccc3ccccc3c1C2c1ccccc1 (centres undefined) | i | i | i | i | i
CCOC(=O)C1=C(C)N(C)C(=S)NC1c1ccc(Cl)cc1 (centres undefined) | i | -6* | i | i | i
NCCc1nnc(SCc2ccccc2)o1 | i | i | i | 16* | i
SMILES | TRPC6 act | TRPC4 block | TRPC6 inh | TRPC4 PAM | TRPC4 agonist
COc1ccc(NC(=O)C(NC(=O)c2ccc(C)cc2)c2ccccc2)cc1 (centres undefined) | i | i | i | i | i
O=C(NCc1ccccc1)C(c1ccccn1)N(C(=O)c1csnn1)c1ccccc1F (centres undefined) | i | i | i | i | i
CN(Cc1ccccc1)C(=O)C1CCCN(Cc2cccc(Cl)c2)C1 (centres undefined) | i | -8* | i | i | i
Cc1ccc(Cl)cc1N1CCN(c2cccc[n+]2C)CC1 | i | i | i | i | i
CN(C)CCCNc1oc(-c2ccccc2)nc1C#N | i | i | i | i | i
Cc1cccc(Nc2c3c(nc4ccccc24)CCC3)c1 | i | -6* | i | i | i
O=C(Nc1ccc(Cl)c([N+](=O)[O-])c1)C(NCCCO)c1ccccc1 (centres undefined) | i | i | i | i | i
CCOC(=O)c1c(CSc2ccsc2)n(C)c2cc(Br)c(O)c(CN(C)C)c12 | i | i | i | i | i
CCOC(=O)CNC(=O)Cn1cnc2c(nnn2-c2ccccc2)c1=O | i | i | i | i | i
O=c1oc2cc(OCc3ccc(F)cc3F)ccc2cc1-c1ccc2ccccc2n1 | i | i | i | i | i
Cc1nn(CC(=O)N2CCN(c3ccc(Cl)cc3)CC2)c(=O)c2cccn12 | i | i | i | i | i
Cc1onc(-c2ccccc2)c1C(=O)NNC(=S)NC(=O)c1ccc2c(c1)OCO2 | i | i | i | i | 79*
C=CCNC(=S)N1CCN(c2ncc(C(F)(F)F)cc2Cl)CC1 | i | i | i | 11* | i
COc1cc(OC)cc(C(=O)Nc2ccc(Nc3ccccc3)cc2)c1 | i | i | -5* | i | i
CC(C)Oc1ccc(CSC(=N)N)cc1 | i | i | i | i | i
CN(C)CCCN(C(=O)c1cc2ccccc2oc1=O)c1nc2ccc(F)cc2s1 | i | i | i | i | i
NC(=O)c1[nH]cnc1N | i | i | i | i | i
O=C(c1ccc2c(=O)n3c(nc2c1)CCCCC3)N1CCN(c2ccccc2)CC1 | i | i | i | i | i
CCN1CCN(c2nc(C)c3c(n2)CC(C)CC3=O)CC1 (centres undefined) | i | i | i | 15* | i
CCn1c(-c2ccc(N)cc2)nc2ccccc21 | i | i | i | i | 71*
Cc1ccccc1C(=O)c1c[nH]c(C(=O)NCCc2ccccn2)c1 | i | i | i | i | i
CCN1CCCC1CNC(=O)c1csc2c1CCCC2 (centres undefined) | i | i | i | i | 79*
Cc1ccc(Cn2c(CN(C)Cc3ccccc3)nc3c2c(=O)n(C)c(=O)n3C)cc1 | i | i | i | 10* | i
Cc1ccc(S(=O)(=O)N2CCCCC2CCNC(=O)C(=O)Nc2ccccc2F)cc1 (centres undefined) | i | i | i | i | i
Cc1cc(S(=O)(=O)NC2CCN(Cc3ccccc3)CC2)c(C)cc1Cl | i | i | i | 20* | i
O=C(NCCn1cccn1)c1ccc(OC2CCN(CCc3ccccc3)CC2)cc1 | i | i | i | i | 66*
O=C1S/C(=C\c2ccc(O)c([N+](=O)[O-])c2)C(=O)N1c1ccccc1Cl | i | -10* | i | i | i
CCC(=O)N1CCN(CCN=CC2=C(O)CC(C)(C)CC2=O)CC1 | i | i | i | i | i

Screens as filed in PubChem BioAssay.
